Bioassay records from PubChem BioAssay.
NPY-Y1 PAM-ag = potentiates or activates human NPY-Y1 receptor. NPY-Y1 expressing cells, potentiator/agonist activation. 0.37% of 220,000 active. AID 1304. activation, % at 3.6 µM; in the data active = activation above about 33%, passing the limit was not always enough;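 also: cells stimulated with NPY at EC10 then isoproterenol at EC100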
NPY Y1 blocker = blocks the human neuropeptide Y Y1 receptor; P25929; HEK293-CNG Y1 cells, membrane potential fluorescence; NPY at EC95, then isoproterenol; inhibition, % at 3.6 µM; 1% of 200,000 active;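 active = inhibition above the campaign mean inhibition of all tested compounds plus 3 SD, cut at about 20% in these data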
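Material: HEK293 cells co-expressing NPY Y1 receptor and cyclic-nucleotide gated channel. Timing: compound incubation 1 h at room temperature, readout 45 min post-stimulation. Signal: fluorescence, membrane potential probe.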
NPY Y2 blocker = antagonists of human neuropeptide Y receptor Y2; NPY-Y2 expressing cells, antagonist mode; 0.99% of 140,000 active; inhibition, % at 2.7 µM; in the data active = inhibition above about 17%
Target sequence (P49146 whole entry, looked up): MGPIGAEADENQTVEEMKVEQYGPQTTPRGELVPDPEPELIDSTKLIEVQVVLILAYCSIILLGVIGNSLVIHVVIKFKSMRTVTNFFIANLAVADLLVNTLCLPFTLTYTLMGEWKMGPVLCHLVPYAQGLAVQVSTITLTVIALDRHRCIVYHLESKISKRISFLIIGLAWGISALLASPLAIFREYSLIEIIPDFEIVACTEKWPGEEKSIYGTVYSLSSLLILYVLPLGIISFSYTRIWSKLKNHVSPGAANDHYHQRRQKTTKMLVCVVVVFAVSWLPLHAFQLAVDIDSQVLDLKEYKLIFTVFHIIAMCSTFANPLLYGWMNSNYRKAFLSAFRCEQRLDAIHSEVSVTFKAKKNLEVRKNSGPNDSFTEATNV
NPY-Y2 PAM-ag = potentiators or agonists of human neuropeptide Y receptor Y2; cells expressing NPY-Y2, potentiator/agonist read-out; activation, % at 3.6 µM; 0.45% of 220,000 active; AID 1359; in the data active = activation above about 27%;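 also: cells stimulated with NPY near EC25 plus isoproterenol at EC100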
Of the large screens only hits and unclear results are named; the others gave an inactive call. Only some compounds are listed: those with a hit (about 1.8% of all), similar ones and a draw of the others.

Oc1ccc(N=Nc2c(O)ccc3ccccc23)cc1	NPY-Y1 PAM-ag 87, NPY-Y2 PAM-ag 82
O=C(Cc1cccs1)N(Cc1cccs1)C1(C(=O)NC2CCCCC2)CCCCC1	NPY Y1 blocker 52, NPY Y2 blocker 37
O=C(c1cnccn1)N(Cc1cccs1)C1(C(=O)NC2CCCCC2)CCCCC1	NPY Y1 blocker 38, NPY Y2 blocker 21
COc1ccc(Nc2cc(Cl)nc(N)n2)cc1OC	none (no result: NPY Y2 blocker)
CCC(O)CNC(=O)NC(=C(Cl)Cl)c1ccc(C)c(F)c1 (centres undefined)	none
Cc1ncc(N=Nc2ccccc2Cl)c(-c2ccccc2)n1	none
CCC(=O)Nc1c(-c2ccccc2)c(=O)c2ccccc2n1C	none (no result: NPY Y1 blocker, NPY Y2 blocker)
N#Cc1c(N)nc2c3c(sc(=N)c2c1N)NC(=O)CC3c1ccccc1 (centres undefined)	NPY Y1 blocker 23, NPY Y2 blocker 19
CC(=O)SC(C)CC(=O)Nc1ccccc1 (centres undefined)	NPY-Y1 PAM-ag 42, NPY-Y2 PAM-ag 34
OC(COc1ccc(OCc2ccccc2)cc1)CN1CCOCC1 (centres undefined)	none
CCCCOn1c(C)c(C(=O)OCC)c2c3nonc3ccc21	NPY Y1 blocker 67, NPY Y2 blocker 23
O=C(Nc1ccccc1C(=O)N1CCCCC1)NC1CCCCC1	none (no result: NPY Y2 blocker)
COc1ccc(NC(=O)COC(=O)c2c3c(nc4ccccc24)CCCC3)cc1Cl	NPY Y1 blocker 24, NPY Y2 blocker 19
COc1ccc(-n2c(-c3cc(-c4ccccc4)sc3N)n[nH]c2=S)cc1	none (no result: NPY Y1 blocker, NPY Y2 blocker)
COc1ccc(CNC(=O)COC(=O)CCc2nc3ccccc3c(=O)[nH]2)cc1	none (no result: NPY Y2 blocker)
CCCn1c(SCC(=O)c2cc(C)c(C)cc2C)n[nH]c1=O	none
COC(=O)CSc1nnc(-c2ccc(NS(=O)(=O)c3ccccc3)cc2)o1	NPY-Y1 PAM-ag 40, NPY-Y2 PAM-ag 91
CCn1cnc2cc([N+](=O)[O-])ccc21	none (no result: NPY Y2 blocker)
Cc1[nH]c2ccccc2c1/C=N/NC(=O)c1cccc(S(=O)(=O)Nc2ccccc2Cl)c1	none
CCOC(=O)c1cc(-c2ccc(OC)cc2F)nc2c1c(C)nn2CCC#N	NPY Y1 blocker 26, NPY Y2 blocker 20
COc1ccc(CC(=O)Nc2nc3ccccc3[nH]2)cc1	none (no result: NPY Y1 blocker, NPY Y2 blocker)
CCC(CC)C1C(C#N)=C(N)Oc2n[nH]c(C)c21 (centres undefined)	none
Cc1c(C(=O)N2CCCCC2)sc(NC(=O)C23CC4CC(CC(C4)C2)C3)c1C#N	none
NC(=O)c1cnn(-c2ccc3ccccc3c2)c1N	none (no result: NPY Y2 blocker)
Cc1ccccc1-n1nnnc1SCC(=O)N(C)C1CCS(=O)(=O)C1 (centres undefined)	none (no result: NPY Y2 blocker)
NS(=O)(=O)c1ccc(N=Nc2c(O)ccc3ccccc23)cc1	none (no result: NPY Y2 blocker)
CCCN1CCN(C(=O)Cn2cnc3ccc(S(=O)(=O)N4CCC(C)CC4)cc3c2=O)CC1	none (no result: NPY Y2 blocker)
CCOC(=O)c1c(-c2ccccc2)csc1NC(=O)/C(C#N)=C/c1ccc(O)c(OC)c1	none
COc1ccc(/C=N/Nc2snc(SC)c2C#N)cc1OC	none
CC(C)CCOC(=O)/C(=C/c1ccco1)NC(=O)/C=C/c1ccccc1	NPY Y1 blocker 21, NPY Y2 blocker 18
COc1ccc(NC(=O)Cc2nc3ccccc3[nH]2)cc1	NPY Y2 blocker 22
Cc1cc(Cl)ccc1OC(C)C(=O)NCCCn1ccnc1 (centres undefined)	none (no result: NPY Y2 blocker)
O=C(O)CNS(=O)(=O)c1c(Cl)cccc1Cl	none (no result: NPY Y1 blocker, NPY Y2 blocker)
Cc1ccc(C(C(=O)NC2CCCCC2)N(Cc2ccco2)C(=O)Cn2cnc3ccccc32)cc1 (centres undefined)	NPY Y1 blocker 34, NPY Y2 blocker 75
C(=N\c1nccs1)/c1cccnc1	none
N#CC1=C(N)Oc2n[nH]c(-c3ccncc3)c2C1c1ccsc1 (centres undefined)	none
CCOc1ccc(NC(=O)C(=S)NC2CCCCC2)cc1	none (no result: NPY Y2 blocker)
Cc1c(C#N)c(N)nc2c3c(sc12)NC(=O)CC3c1ccc(Cl)cc1 (centres undefined)	NPY Y1 blocker 34, NPY Y2 blocker 42
CCOC(=O)c1cc(-c2ccccc2)nc2c1c(C)nn2-c1ccccn1	NPY Y1 blocker 49, NPY Y2 blocker 60
Nc1c(C(=O)Nc2ccccc2)c2nc3ccccc3nc2n1-c1ccc(O)cc1	NPY-Y1 PAM-ag 55, NPY-Y2 PAM-ag 46 (no result: NPY Y1 blocker, NPY Y2 blocker)
COc1ccc(CC(=O)Nc2nnc(SCC(=O)NCc3ccco3)s2)cc1OC	none (no result: NPY Y2 blocker)
CCCc1cc(=O)[nH]c(SCc2cc(Cl)ccc2OC(F)F)n1	none
CCc1nc2sc(C#N)c(N)c2c2c1CCCC2	NPY Y1 blocker 49, NPY Y2 blocker 57
CC(=O)ON1C(C)(C)Cc2noc(N)c2C1(C)C	NPY-Y1 PAM-ag 56, NPY-Y2 PAM-ag 55
